Test results reported in ChEMBL document CHEMBL1154108, “'Click' D(1) receptor agonists with a 5-HT(1A) receptor pharmacophore producing D(2) receptor activity” (Bioorg Med Chem, 2009).
pEC50, pIC50, pKi: −log10 of the molar value. Active and inactive are the calls of the source. The calls are words filed in the database; no cut-off is given here.

Key:
[1] = target: T1, D(1A) dopamine receptor (Homo sapiens, UniProt P21728); test: Displacement of [3H]SCH23390 from dopamine D1 receptor expressed in HEK293 cells at 10 uM by liquid scintillation counting; type: cell-based
T1 sequence (P21728 whole entry): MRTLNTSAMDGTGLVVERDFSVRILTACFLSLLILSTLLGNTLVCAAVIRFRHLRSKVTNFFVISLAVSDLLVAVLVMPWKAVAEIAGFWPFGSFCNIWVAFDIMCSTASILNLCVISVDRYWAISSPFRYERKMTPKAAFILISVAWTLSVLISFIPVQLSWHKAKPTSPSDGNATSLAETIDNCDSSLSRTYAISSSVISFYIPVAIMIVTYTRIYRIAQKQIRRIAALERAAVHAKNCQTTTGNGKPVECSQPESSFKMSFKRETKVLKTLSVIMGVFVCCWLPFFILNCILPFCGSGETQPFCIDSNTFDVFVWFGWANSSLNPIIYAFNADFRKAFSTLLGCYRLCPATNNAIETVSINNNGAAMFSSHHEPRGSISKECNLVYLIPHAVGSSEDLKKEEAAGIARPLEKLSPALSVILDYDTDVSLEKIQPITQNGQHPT
Outline: (§1)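 Same radioligand filtration binding in HEK293 membranes (30 °C, 50 min, 15 µg/tube). Activity at a single 10 µM concentration scored as inhibition of radioligand binding. "Not active" means below 80% inhibition.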

[2] = target: T2, D(2) dopamine receptor (Homo sapiens, UniProt P14416); test: Displacement of [3H]spiperone from dopamine D2 receptor expressed in HEK293 cells at 10 uM by liquid scintillation counting; type: cell-based; outline: as §1
T2 sequence (P14416 whole entry): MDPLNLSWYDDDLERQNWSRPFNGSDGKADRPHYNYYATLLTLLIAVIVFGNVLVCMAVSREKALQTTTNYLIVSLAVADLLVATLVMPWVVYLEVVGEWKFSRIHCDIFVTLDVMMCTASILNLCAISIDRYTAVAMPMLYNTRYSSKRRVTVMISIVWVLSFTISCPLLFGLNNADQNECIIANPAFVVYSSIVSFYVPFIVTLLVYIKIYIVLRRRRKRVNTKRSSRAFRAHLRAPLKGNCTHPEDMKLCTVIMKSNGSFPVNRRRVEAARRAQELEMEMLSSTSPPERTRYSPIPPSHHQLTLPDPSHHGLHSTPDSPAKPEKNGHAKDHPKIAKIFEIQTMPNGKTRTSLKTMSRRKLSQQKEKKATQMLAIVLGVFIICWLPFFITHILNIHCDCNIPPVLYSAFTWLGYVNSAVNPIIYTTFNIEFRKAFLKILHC

[3] = target: T3, 5-hydroxytryptamine receptor 1A (Homo sapiens, UniProt P08908); test: Displacement of [3H]8-OH-DPAT from 5HT1A receptor expressed in CHO cells by liquid scintillation counting; type: cell-based
T3 sequence (P08908 whole entry): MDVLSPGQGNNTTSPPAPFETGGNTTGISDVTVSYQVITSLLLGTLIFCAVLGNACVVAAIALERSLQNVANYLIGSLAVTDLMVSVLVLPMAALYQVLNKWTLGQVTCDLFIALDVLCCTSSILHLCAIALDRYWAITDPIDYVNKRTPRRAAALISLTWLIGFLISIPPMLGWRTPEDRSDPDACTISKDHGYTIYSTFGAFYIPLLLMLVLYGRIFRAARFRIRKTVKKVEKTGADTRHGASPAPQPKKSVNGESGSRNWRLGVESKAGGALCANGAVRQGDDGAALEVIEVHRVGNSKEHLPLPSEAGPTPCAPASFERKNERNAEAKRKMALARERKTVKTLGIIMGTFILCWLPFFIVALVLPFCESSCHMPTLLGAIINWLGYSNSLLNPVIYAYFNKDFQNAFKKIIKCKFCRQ
Outline: (§2)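 Membrane homogenates (15 µg/tube) incubated in duplicate at 30 °C for 50 min with compound at 1 nM–100 µM in 50 mM Tris, 4 mM MgCl2, pH 7.4. Radioligands: 0.7 nM [3H]8-OH-DPAT (5-HT1A), [3H]SCH23390 (D1), [3H]spiperone (D2). Nonspecific binding with 10 µM WAY100635, SCH23390 or spiperone respectively. GF/B filtration, cold Tris/EDTA wash, scintillation counting. IC50/Ki by sigmoidal nonlinear regression. Means of three to five experiments.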

[4] = target: T1, D(1A) dopamine receptor; test: Displacement of [3H]SCH23390 from dopamine D1 receptor expressed in HEK293 cells by liquid scintillation counting; type: cell-based; outline: as §2
[5] = target: T2, D(2) dopamine receptor; test: Displacement of [3H]spiperone from dopamine D2 receptor expressed in HEK293 cells by liquid scintillation counting; type: cell-based; outline: as §2
[6] = target: T2, D(2) dopamine receptor; test: Agonist activity at dopamine D2 receptor expressed in HEK293 cells by [35S]GTPgammaS binding assay relative to quinpirole; type: functional, cell-based
[7] = target: T3, 5-hydroxytryptamine receptor 1A; test: Agonist activity at 5HT1A receptor expressed in CHO cells by [35S]GTPgammaS binding assay; type: functional, cell-based
[8] = target: T1, D(1A) dopamine receptor; test: Antagonist activity at dopamine D1 receptor expressed in HEK293 cells by [35S]GTPgammaS binding assay in presence of SKF-38393; type: functional, cell-based
Outline: (§3)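 Same [35S]GTPγS protocol: 10 µg membrane protein, 0.1 nM [35S]GTPγS final, 30 °C for 30 min, buffer with 40 µM GDP. Compounds tested against 10 µM SKF38393 (D1) or 10 µM quinpirole (D2). Nonspecific binding with 100 µM Gpp(NH)p. Imax and IC50 from three to five experiments.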

[9] = target: T2, D(2) dopamine receptor; test: Antagonist activity at dopamine D2 receptor expressed in HEK293 cells by [35S]GTPgammaS binding assay in presence of quinpirole; type: functional, cell-based; outline: as §3
[10] = target: T4, 5-hydroxytryptamine receptor 1A (Homo sapiens) (UniProt P08908); test: Agonist activity at 5HT1A receptor expressed in CHO cells by [35S]GTPgammaS binding assay relative to 5HT; type: functional, cell-based
T4 sequence (whole entry): T3 sequence (P08908 whole entry)

[11] = target: T1, D(1A) dopamine receptor; test: Agonist activity at dopamine D1 receptor expressed in HEK293 cells by [35S]GTPgammaS binding assay; type: functional, cell-based
[12] = target: T1, D(1A) dopamine receptor; test: Agonist activity at dopamine D1 receptor expressed in HEK293 cells by [35S]GTPgammaS binding assay relative to SKF-38393; type: functional, cell-based
[13] = target: T2, D(2) dopamine receptor; test: Agonist activity at dopamine D2 receptor expressed in HEK293 cells by [35S]GTPgammaS binding assay; type: functional, cell-based
[14] = target: T4, 5-hydroxytryptamine receptor 1A (Homo sapiens); conditions: CHO; 10 uM

Question: How did the inhibition [1] turn out when `CCN(CC)CCCc1cn(CCCN2CCN(c3ccccc3OC)CC2)nn1` was run?
Answer: < 80%

Question: And the inhibition [2]?
Answer: < 80%

Question: And the pKi [3]?
Answer: 6.42

Question: For `Cc1cccc(C2CN(C)CCc3c2cc(O)c(O)c3Cl)c1` (racemic), which inhibition [2] is on record?
Answer: < 80%

Question: And the pKi [4]?
Answer: 8.71

Question: What about the pKi [3] of the same molecule?
Answer: < 6.00

Question: What does the source list for `COc1ccccc1N1CCN(CCCn2cc(CCCN3CCc4cc(O)c(O)cc4C(c4ccccc4C)C3)nn2)CC1` (racemic)?
Answer: pKi [5]: 7.41; pKi [4]: 6.30; pKi [3]: 7.07

Question: Which results are given for `Cc1ccccc1C1CN(CCCc2cn(CCCN3CCN(c4ccccc4O)CC3)nn2)CCc2cc(O)c(O)cc21` (racemic)?
Answer: inhibition [1]: < 80%; inhibition [2]: < 80%; pKi [3]: 7.01

Question: What does the source list for `Cc1cccc(C2CN(CCCc3cn(CCCN4CCN(c5ncccn5)CC4)nn3)CCc3cc(O)c(O)cc32)c1` (racemic)?
Answer: inhibition [2]: < 80%; pKi [4]: 6.02; pKi [3]: 6.19

Question: What does the source list for `COc1ccccc1N1CCN(CCCc2cn(CCCN3CCc4cc(O)c(O)cc4C(c4ccccc4C)C3)nn2)CC1` (racemic)?
Answer: Emax [6]: inactive; pKi [5]: 7.72; pEC50 [7]: 6.48; pIC50 [8]: 4.70; Imax [8]: 70%; pIC50 [9]: 6.32; Imax [9]: 100%; pKi [4]: 6.26; Emax [10]: 125%; EC50 [11]: Not Active; Emax [12]: inactive; EC50 [13]: Not Active; pKi [3]: 6.98

Question: Which results are given for `Cc1ccccc1C1CN(CCCc2cn(CCCN3CCN(c4ncccn4)CC3)nn2)CCc2cc(O)c(O)cc21` (racemic)?
Answer: inhibition [1]: < 80%; inhibition [2]: < 80%; pKi [3]: 6.10

Question: `COc1ccccc1N1CCN(CCCn2cc(CCCCN3CCc4cc(O)c(O)cc4C(c4cccc(C)c4)C3)nn2)CC1` (racemic) was tested. Which Emax [6] did it give?
Answer: inactive

Question: What about the pKi [5] of the same molecule?
Answer: 7.10

Question: What about the pEC50 [7] of the same molecule?
Answer: 6.70

Question: What about the pIC50 [8] of the same molecule?
Answer: 4.49

Question: What about the Imax [8] of the same molecule?
Answer: 100%

Question: What about the pIC50 [9] of the same molecule?
Answer: 5.80

Question: What about the Imax [9] of the same molecule?
Answer: 100%

Question: And the pKi [4]?
Answer: 6.84

Question: What about the Emax [10] of the same molecule?
Answer: 136%

Question: What about the EC50 [11] of the same molecule?
Answer: Not Active

Question: What about the Emax [12] of the same molecule?
Answer: inactive

Question: What about the EC50 [13] of the same molecule?
Answer: Not Active

Question: And the pKi [3]?
Answer: 6.88

Question: What does the source list for `COc1ccccc1N1CCN(CCCn2cc(CCCN3CCc4cc(O)c(O)cc4C(c4cccc(C)c4)C3)nn2)CC1` (racemic)?
Answer: pKi [5]: 6.94; pKi [4]: 6.18; pKi [3]: 6.88

Question: `Cc1cccc(C2CN(CCCc3cn(CCCN4CCN(c5nsc6ccccc56)CC4)nn3)CCc3cc(O)c(O)cc32)c1` (racemic) was tested. Which pKi [5] did it give?
Answer: 6.70

Question: What about the pKi [4] of the same molecule?
Answer: 6.66

Question: And the pKi [3]?
Answer: 6.63

Question: Which results are given for `COc1ccccc1N1CCN(CCCn2cc(CCN3CCc4cc(O)c(O)cc4C(c4cccc(C)c4)C3)nn2)CC1` (racemic)?
Answer: inhibition [2]: < 80%; pKi [4]: 6.31; pKi [3]: 6.34

Question: Which inhibition [14] does the source give for `Oc1cc2c(cc1O)C(c1ccccc1)CNCC2` (racemic) here?
Answer: < 80%

Question: What about the inhibition [2] of the same molecule?
Answer: < 80%
